In ChEMBL document CHEMBL5678799 (Biochem J, 2009):

Columns and labels:
[1] = target: Calcium/calmodulin-dependent protein kinase type 1 (Homo sapiens) (UniProt Q14012); test: Inhibition of recombinant human N-terminal GST-tagged CAMK1alpha (2 to 369 residues) expressed in Escherichia coli assessed as remaining activity at 1 uM using YLRRRLSDSNF as substrate incubated for 30 mins in presence of [gamma-33P]ATP by filter binding method relative to control
Summary of the method: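 Run robotically for 30 min at 21 °C under linear conditions. Compound at 1 or 10 µM. Percentage activity remaining versus control without compound, triplicate mean ± S.D.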

[2] = tested on: RAC-alpha serine/threonine-protein kinase (Homo sapiens), P31749 [S473D]; test: Inhibition of recombinant human His6-tagged AKT1 S473D mutant (118 to 480 residues) expressed in baculovirus infected Sf21 cells assessed as remaining activity at 10 uM using crosstide peptide as substrate incubated for 30 mins in presence of [gamma-33P]ATP by filter binding method relative to control
Summary of the method: (§1)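 Radiometric panel assay run robotically at 21 °C for 30 min, linear in time and enzyme. […] Activity is expressed as percentage of the compound-omitted control, averaged from triplicates ± S.D.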

[3] = target: Serine/threonine-protein kinase pim-2 (Homo sapiens) (UniProt Q9P1W9); test: Inhibition of recombinant human N-terminal GST-tagged PIM2 (2 to 334 residues) expressed in Escherichia coli assessed as remaining activity at 10 uM using RSRHSSYPAGT as substrate incubated for 30 mins in presence of [gamma-33P]ATP by filter binding method relative to control
Summary of the method: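 Radiometric kinase panel run robotically at room temperature (21 °C) for 30 min, linear in time and enzyme. […] Activity is expressed as percent of control without compound, from triplicate determinations ± S.D.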

[4] = target: 3-phosphoinositide-dependent protein kinase 1 (Homo sapiens) (UniProt O15530); test: Inhibition of recombinant human His6-tagged PDK1 (52 to 556 residues) expressed in baculovirus infected Sf21 cells assessed as remaining activity at 10 uM using PDKtide as substrate incubated for 30 mins in presence of [gamma-33P]ATP by filter binding method relative to control
Summary of the method: (§2)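 Robotic radiometric panel assay, 30 min at room temperature (21 °C), with 10 mM magnesium acetate. […] Compound at 1 or 10 µM. Residual activity expressed relative to compound-free control; triplicate average ± S.D.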

[5] = target: Phosphorylase b kinase gamma catalytic chain, skeletal muscle/heart isoform (Homo sapiens) (UniProt Q16816); test: Inhibition of recombinant human N-terminal GST-tagged PHKgamma1 (2 to 297 residues) expressed in Escherichia coli assessed as remaining activity at 10 uM using phosphorylase b peptide as substrate incubated for 30 mins in presence of [gamma-33P]ATP by filter binding method relative to control
Summary of the method: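 Incubation was 30 min at room temperature (21 °C) under conditions linear with time and enzyme amount. Activity is reported as percent of control lacking compound, triplicate mean ± S.D.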

[6] = target: Serine/threonine-protein kinase PLK1 (Homo sapiens) (UniProt P53350); test: Inhibition of recombinant human N-terminal His6-tagged PLK1 (1 to 603 residues) expressed in baculovirus infected Sf21 cells assessed as remaining activity at 10 uM using ISDELMDATFADQEAKKK as substrate incubated for 30 mins in presence of [gamma-33P]ATP by filter binding method relative to control; summary of the method: as §1
[7] = target: Serine/threonine-protein kinase PAK 6 (Homo sapiens) (UniProt Q9NQU5); test: Inhibition of recombinant human N-terminal GST-tagged PAK6 (2 to 681 residues) expressed in Escherichia coli assessed as remaining activity at 10 uM using RRRLSFAEPG as substrate incubated for 30 mins in presence of [gamma-33P]ATP by filter binding method relative to control
Summary of the method: (§3)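 Panel assays were run for 30 min at 21 °C, within the linear range for time and enzyme. […] Results are percent activity remaining relative to compound-free control, averaged from triplicate ± S.D.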

mTORC2 (Homo sapiens) [8] = target: T1, mTORC2 (Homo sapiens) (UniProt P42345+Q6R327+Q9BVC4+Q9BPZ7); details: HEK293, dose 30-1000 nM, time 30.0 min
[9] = target: Eukaryotic elongation factor 2 kinase (Homo sapiens) (UniProt O00418); test: Inhibition of recombinant human N-terminal GST-tagged EF2K (2 to 725 residues) expressed in Escherichia coli assessed as remaining activity at 1 uM using RKKFGESKTKTKEFL as substrate incubated for 30 mins in presence of [gamma-33P]ATP by filter binding method relative to control
Summary of the method: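 Kinase panel run robotically at 21 °C for 30 min, linear in time and enzyme. […] Compound tested at 1 or 10 µM. Activity given as percentage of incubations without compound, mean of triplicates ± S.D.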

[10] = tested on: Ribosomal protein S6 kinase beta-1 (Homo sapiens), P23443 [T412E]; test: Inhibition of recombinant human His6-tagged S6K1 T412E mutant (1 to 421 residues) expressed in baculovirus infected Sf21 cells assessed as remaining activity at 10 uM using KKRNRTLTV as substrate incubated for 30 mins in presence of [gamma-33P]ATP by filter binding method relative to control
Summary of the method: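 Incubations ran robotically for 30 min at room temperature (21 °C) under linear conditions. Results are percent activity remaining versus controls without compound, as the mean of triplicates ± S.D.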

[11] = target: Ribosomal protein S6 kinase alpha-5 (Homo sapiens) (UniProt O75582); test: Inhibition of recombinant human His6-tagged MSK1 (2 to 802 residues) expressed in baculovirus infected Sf21 cells assessed as remaining activity at 10 uM using GRPRTSSFAEGKK as substrate incubated for 30 mins in presence of [gamma-33P]ATP by filter binding method relative to control; summary of the method: as §2
[12] = target: Myosin light chain kinase (Homo sapiens) (UniProt Q32MK0); test: Inhibition of MLCK (unknown origin) assessed as remaining activity at 10 uM relative to control
Summary of the method: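 Profiling-centre panel assay performed robotically at 21 °C for 30 min, linear with time and enzyme. […] Values are percent of compound-free control activity, the mean of triplicates ± S.D.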

[13] = target: Serine/threonine-protein kinase 3 (Homo sapiens) (UniProt Q13188); test: Inhibition of recombinant human N-terminal GST-tagged MST2 (2 to 491 residues) expressed in baculovirus infected Sf21 cells assessed as remaining activity at 10 uM using MBP as substrate incubated for 30 mins in presence of [gamma-33P]ATP by filter binding method relative to control; summary of the method: as §3
[14] = target: Phosphatidylinositol 3-kinase catalytic subunit type 3 (Homo sapiens) (UniProt Q8NEB9); test: Inhibition of VPS34 (unknown origin) assessed as remaining activity at 1 uM using phosphatidylinositol as substrate incubated for 60 mins in presence of ATP relative to control
MEF = test: Induction of cell cycle arrest in mLST8 knockout MEF cells assessed as accumulation at G2 phase at 3 uM incubated for 1 to 3 days by propidium iodide staining based flow cytometric analysis (reference value: 14.1 +/- 0.69%); type: toxicity; details: mouse, time 1-3 day
mTORC2 (Homo sapiens) [15] = target: T1, mTORC2 (Homo sapiens); details: HEK293, dose 30-1000 nM, time 30.0 min; remark: listed apart in the source

Sequence of Ribosomal protein S6 kinase alpha-5 (Homo sapiens) (O75582 whole entry, looked up, the tested form may be a part): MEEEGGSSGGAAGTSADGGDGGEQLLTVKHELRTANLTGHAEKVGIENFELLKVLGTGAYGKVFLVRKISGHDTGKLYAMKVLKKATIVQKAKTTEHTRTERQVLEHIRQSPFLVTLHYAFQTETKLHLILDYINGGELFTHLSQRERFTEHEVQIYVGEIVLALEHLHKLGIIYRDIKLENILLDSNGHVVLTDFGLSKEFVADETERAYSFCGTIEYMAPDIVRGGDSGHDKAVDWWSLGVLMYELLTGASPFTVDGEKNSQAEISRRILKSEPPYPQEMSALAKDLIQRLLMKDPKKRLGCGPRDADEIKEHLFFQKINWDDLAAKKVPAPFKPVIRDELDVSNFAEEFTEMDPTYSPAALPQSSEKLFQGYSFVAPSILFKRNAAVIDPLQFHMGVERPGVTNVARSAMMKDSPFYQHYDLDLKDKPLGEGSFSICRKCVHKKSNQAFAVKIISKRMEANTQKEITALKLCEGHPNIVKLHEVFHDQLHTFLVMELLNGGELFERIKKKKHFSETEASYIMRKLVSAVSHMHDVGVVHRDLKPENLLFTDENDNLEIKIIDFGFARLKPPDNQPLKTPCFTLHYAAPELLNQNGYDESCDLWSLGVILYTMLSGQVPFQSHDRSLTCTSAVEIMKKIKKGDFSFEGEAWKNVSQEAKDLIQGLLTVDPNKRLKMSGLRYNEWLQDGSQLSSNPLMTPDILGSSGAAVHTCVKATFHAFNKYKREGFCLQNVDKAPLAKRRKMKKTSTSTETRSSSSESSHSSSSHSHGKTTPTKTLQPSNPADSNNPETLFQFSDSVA
Sequence of Serine/threonine-protein kinase 3 (Homo sapiens) (Q13188 whole entry, the tested form may be a part): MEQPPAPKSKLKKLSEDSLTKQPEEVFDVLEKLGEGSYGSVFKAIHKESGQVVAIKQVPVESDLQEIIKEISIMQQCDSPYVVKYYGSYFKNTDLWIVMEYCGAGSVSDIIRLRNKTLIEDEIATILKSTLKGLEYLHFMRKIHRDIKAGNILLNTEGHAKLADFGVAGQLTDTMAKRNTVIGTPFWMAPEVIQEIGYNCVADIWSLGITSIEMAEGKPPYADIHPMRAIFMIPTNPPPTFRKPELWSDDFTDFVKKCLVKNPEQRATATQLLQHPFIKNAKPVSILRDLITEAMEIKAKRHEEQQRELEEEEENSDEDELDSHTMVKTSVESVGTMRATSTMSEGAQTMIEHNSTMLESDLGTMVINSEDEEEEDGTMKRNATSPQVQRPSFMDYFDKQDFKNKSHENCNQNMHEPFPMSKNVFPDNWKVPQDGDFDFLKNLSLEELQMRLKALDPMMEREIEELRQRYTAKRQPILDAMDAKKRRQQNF
Sequence of Phosphorylase b kinase gamma catalytic chain, skeletal muscle/heart isoform (Homo sapiens) (Q16816 whole entry, looked up, the tested form may be a part, canonical isoform): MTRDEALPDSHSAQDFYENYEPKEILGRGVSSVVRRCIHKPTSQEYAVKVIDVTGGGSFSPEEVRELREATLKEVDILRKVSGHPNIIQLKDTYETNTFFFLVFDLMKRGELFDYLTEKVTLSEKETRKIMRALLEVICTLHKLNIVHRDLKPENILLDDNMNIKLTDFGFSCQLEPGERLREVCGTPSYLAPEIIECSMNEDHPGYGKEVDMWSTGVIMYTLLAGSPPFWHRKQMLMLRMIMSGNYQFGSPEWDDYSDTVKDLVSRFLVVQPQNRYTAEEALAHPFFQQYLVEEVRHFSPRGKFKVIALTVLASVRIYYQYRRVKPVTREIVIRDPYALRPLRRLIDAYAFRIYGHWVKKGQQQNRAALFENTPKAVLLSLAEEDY
Sequence of Serine/threonine-protein kinase pim-2 (Homo sapiens) (Q9P1W9 whole entry, looked up, the tested form may be a part): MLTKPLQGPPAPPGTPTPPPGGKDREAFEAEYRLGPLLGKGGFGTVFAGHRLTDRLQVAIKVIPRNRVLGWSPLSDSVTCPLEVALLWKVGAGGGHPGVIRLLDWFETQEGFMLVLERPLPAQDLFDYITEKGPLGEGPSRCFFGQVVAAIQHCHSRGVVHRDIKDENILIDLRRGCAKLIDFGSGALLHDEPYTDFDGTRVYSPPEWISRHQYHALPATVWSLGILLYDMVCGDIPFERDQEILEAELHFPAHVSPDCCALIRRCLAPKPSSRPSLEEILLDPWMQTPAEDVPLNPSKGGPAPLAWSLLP
Sequence of Ribosomal protein S6 kinase beta-1 (Homo sapiens), P23443 [T412E] (P23443 whole entry T412E, looked up, the tested form may be a part): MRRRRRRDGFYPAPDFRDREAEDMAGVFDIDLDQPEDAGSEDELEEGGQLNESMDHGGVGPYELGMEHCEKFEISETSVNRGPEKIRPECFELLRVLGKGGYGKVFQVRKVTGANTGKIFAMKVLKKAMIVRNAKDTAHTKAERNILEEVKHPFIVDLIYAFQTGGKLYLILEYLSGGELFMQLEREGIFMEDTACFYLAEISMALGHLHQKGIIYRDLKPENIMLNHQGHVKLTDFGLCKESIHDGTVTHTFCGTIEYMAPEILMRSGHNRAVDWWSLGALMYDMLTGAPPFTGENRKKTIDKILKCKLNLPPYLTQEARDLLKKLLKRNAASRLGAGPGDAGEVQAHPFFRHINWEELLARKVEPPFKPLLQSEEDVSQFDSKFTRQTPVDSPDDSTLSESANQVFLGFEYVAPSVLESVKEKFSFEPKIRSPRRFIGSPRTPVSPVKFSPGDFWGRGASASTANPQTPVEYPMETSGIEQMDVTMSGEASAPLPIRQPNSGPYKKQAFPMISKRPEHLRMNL
Sequence of Eukaryotic elongation factor 2 kinase (Homo sapiens) (O00418 whole entry, the tested form may be a part): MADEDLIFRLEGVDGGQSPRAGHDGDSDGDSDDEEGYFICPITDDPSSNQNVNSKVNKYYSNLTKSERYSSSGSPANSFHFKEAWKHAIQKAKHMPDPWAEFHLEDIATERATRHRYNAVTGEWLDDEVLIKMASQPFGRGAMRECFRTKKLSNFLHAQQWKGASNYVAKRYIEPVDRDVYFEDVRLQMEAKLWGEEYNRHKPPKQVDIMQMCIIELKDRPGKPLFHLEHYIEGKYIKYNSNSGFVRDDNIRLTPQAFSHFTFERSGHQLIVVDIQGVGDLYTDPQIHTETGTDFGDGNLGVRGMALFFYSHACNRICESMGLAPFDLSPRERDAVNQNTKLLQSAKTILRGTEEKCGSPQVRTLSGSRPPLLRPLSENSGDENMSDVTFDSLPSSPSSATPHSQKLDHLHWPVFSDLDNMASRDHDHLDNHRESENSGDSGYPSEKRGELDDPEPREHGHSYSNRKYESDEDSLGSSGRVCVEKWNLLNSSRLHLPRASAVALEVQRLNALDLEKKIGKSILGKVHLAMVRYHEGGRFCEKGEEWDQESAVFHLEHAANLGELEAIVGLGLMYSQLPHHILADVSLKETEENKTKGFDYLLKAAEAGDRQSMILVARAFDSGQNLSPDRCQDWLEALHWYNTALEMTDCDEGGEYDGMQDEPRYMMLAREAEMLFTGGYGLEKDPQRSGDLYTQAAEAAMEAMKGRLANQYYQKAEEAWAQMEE
Sequence of 3-phosphoinositide-dependent protein kinase 1 (Homo sapiens) (O15530 whole entry, the tested form may be a part): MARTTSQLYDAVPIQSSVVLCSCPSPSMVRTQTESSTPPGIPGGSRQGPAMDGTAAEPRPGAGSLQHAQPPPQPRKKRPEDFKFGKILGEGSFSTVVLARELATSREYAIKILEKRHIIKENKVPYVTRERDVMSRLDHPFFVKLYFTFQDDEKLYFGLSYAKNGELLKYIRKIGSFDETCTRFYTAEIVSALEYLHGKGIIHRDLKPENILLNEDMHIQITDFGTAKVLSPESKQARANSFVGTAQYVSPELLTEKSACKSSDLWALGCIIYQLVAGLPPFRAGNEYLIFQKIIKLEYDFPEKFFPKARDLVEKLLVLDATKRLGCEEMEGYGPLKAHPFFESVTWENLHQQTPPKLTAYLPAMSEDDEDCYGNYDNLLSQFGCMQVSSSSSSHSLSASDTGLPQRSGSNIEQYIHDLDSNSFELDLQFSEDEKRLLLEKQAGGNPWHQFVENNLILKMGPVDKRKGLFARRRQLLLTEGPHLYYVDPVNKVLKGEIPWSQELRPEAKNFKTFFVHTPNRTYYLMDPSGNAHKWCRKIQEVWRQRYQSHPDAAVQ
Sequence of RAC-alpha serine/threonine-protein kinase (Homo sapiens), P31749 [S473D] (P31749 whole entry S473D, the tested form may be a part): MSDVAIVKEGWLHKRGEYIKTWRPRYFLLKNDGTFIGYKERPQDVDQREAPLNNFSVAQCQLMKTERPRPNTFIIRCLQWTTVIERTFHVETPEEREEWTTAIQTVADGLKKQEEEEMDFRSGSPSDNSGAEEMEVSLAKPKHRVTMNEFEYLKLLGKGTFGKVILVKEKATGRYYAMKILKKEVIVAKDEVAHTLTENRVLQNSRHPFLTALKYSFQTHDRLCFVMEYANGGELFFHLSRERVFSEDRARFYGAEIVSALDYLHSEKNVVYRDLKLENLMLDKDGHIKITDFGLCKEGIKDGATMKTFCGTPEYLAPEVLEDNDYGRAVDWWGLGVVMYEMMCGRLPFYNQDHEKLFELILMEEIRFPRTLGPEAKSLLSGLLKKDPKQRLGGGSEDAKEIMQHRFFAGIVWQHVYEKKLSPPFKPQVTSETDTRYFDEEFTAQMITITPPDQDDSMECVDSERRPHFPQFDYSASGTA
Sequence of Serine/threonine-protein kinase PLK1 (Homo sapiens) (P53350 whole entry, the tested form may be a part): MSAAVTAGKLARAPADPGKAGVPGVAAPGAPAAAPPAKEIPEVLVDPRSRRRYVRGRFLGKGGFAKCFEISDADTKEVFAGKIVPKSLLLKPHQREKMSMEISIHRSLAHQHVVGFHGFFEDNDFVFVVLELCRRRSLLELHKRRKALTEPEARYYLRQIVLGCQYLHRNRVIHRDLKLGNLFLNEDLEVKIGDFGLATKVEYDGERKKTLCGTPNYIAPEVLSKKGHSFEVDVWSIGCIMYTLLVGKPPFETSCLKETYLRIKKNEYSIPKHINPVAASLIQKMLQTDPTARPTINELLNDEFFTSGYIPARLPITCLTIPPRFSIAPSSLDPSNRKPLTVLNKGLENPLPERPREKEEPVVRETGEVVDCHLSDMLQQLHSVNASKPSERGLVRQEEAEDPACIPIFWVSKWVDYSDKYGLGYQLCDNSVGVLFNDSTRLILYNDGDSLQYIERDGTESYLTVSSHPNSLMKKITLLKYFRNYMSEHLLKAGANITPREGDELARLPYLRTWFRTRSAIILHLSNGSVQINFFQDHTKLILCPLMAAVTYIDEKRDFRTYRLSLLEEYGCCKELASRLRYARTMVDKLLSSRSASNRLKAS

COc1ccc(-c2ccc3c(N4CCOCC4)nc(N4C[C@@H](C)O[C@@H](C)C4)nc3n2)cc1CO [Ku-0063794]
Activity [1]: 96% | Activity [2]: 90% | Activity [3]: 78% | Activity [4]: 91% | Activity [5]: 116% | Activity [6]: 94% | Activity [7]: 100% | inhibition (mTORC2 (Homo sapiens) [8]): Dose-Dependent Effect | Activity [9]: 88% | Activity [10]: 98% | Activity [11]: 117% | Activity [12]: 104% | Activity [13]: 102% | Activity [14]: 101% | Activity (MEF): 13.3% | inhibition (mTORC2 (Homo sapiens) [15]): Dose-Dependent Effect
